The source made the active and inactive calls. The calls are words filed in the database; no cut-off is given here.
Columns and labels:
[1] = test system: HL-60; experiment: Cell cycle arrest in human HL60 cells assessed as accumulation at G1 phase at 30 uM incubated for 24 hrs by flow cytometry (reference value: 48 +/- 1.6%); type: functional
[2] = biological target: T1, Mitogen-activated protein kinase; ERK1/ERK2 (Homo sapiens) (UniProt P27361+P28482); experiment: Induction of ERK1/2 phosphorylation in human HL60 cells after 30 mins by Western blotting; type: cell-based; settings: HL-60
T1 sequence (P27361 whole entry, looked up): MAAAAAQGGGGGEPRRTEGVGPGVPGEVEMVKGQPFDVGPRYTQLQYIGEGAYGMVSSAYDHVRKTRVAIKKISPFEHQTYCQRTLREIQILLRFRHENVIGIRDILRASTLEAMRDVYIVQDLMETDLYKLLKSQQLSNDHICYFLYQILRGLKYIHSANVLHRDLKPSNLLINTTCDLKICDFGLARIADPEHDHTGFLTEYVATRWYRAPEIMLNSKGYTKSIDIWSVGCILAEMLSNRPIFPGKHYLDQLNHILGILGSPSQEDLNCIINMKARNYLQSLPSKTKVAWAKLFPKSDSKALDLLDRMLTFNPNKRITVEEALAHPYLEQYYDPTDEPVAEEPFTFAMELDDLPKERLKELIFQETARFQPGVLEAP
T1 sequence (P28482 whole entry, looked up): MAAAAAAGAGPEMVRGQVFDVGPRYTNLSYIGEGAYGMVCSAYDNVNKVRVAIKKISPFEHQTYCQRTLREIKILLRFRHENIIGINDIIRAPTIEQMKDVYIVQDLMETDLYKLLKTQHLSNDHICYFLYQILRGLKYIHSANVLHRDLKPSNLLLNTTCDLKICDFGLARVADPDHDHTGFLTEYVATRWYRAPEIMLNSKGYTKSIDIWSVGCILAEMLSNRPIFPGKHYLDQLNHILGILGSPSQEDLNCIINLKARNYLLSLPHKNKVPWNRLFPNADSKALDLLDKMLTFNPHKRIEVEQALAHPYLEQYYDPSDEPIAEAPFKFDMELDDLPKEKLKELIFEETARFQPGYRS
Procedure, shortened: (§1)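 HL-60 cells (1 × 10⁶/mL) treated with compound (10–30 µM) for various times. Where used, PD98059 (10 µM) was added 1 h beforehand. Lysates run on 10% SDS-PAGE and immunoblotted for phosphorylated ERK 1/2, JNK/SAPK or p38MAPK. Blots stripped and reprobed for the total kinase as loading control.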

[3] = test system: HL-60; experiment: Cytotoxicity against human HL60 cells after 72 hrs by MTT assay; type: functional, cell-based; settings: HL-60, 72 h
Procedure, shortened: (§2)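 MTT colorimetric assay on HL-60 and HL-60/MX1 cells (RPMI 1640, 10% heat-inactivated FBS), 72 h exposure, absorbance 570 nm. IC50 obtained graphically by curve fitting. Means ± S.E. of three independent experiments, each in triplicate.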

[4] = test system: HL-60; experiment: Induction of DNA fragmentation in human HL60 cells at 30 uM incubated for 24 hrs by agarose gel electrophoresis; type: functional, cell-based
Procedure, shortened: (§3)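 HL-60 cells treated with the indicated concentrations. Genomic DNA extracted, run on agarose gel and visualised under UV after ethidium bromide staining, looking for internucleosomal fragmentation.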

[5] = biological target: T1, Mitogen-activated protein kinase; ERK1/ERK2 (Homo sapiens); experiment: Induction of ERK1/2 phosphorylation in human HL60 cells after 6 hrs by Western blotting; type: cell-based; settings: HL-60; procedure, shortened: as §1
[6] = test system: HL-60; experiment: Cytotoxicity against human HL60 cells at 100 uM after 72 hrs by MTT assay
[7] = test system: HL-60; experiment: Induction of procaspase-8 hydrolysis in human HL60 cells at 30 uM incubated for 24 hrs by immunoblotting method; type: functional, cell-based
Procedure, shortened: (§4)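 HL-60 cells (1 × 10⁶/mL) exposed to compound, harvested at 24 h. Lysed in Tris-HCl pH 7.4/Triton X-100 buffer with phosphatase and protease inhibitors, 15 min at 4 °C. Equal protein run on SDS-PAGE (7.5% PARP, 12.5% caspases) and immunoblotted on PVDF. β-Actin used as loading control.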

[8] = test system: PBMC; experiment: Cytotoxicity against human fresh PBMCs up to 30 uM; type: cell-based
Procedure, shortened: (§5)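 HL-60 cells, quiescent (fresh) PBMC and phytohemagglutinin-activated healthy human PBMC cultured 48 h over a concentration range of compound. Proliferation measured. Means ± SE of two independent experiments, each in triplicate.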

[9] = test system: HL-60; experiment: Induction of procaspase-7 processing in human HL60 cells at 30 uM incubated for 24 hrs by immunoblotting method; type: functional, cell-based; procedure, shortened: as §4
[10] = test system: HL-60; experiment: Induction of DNA fragmentation in human HL60 cells at 10 uM incubated for 24 hrs by agarose gel electrophoresis; type: functional, cell-based; procedure, shortened: as §3
[11] = test system: HL-60; experiment: Induction of procaspase-6 processing in human HL60 cells at 30 uM incubated for 24 hrs by immunoblotting method; type: functional, cell-based; procedure, shortened: as §4
[12] = test system: HL-60; experiment: Induction of apoptosis in human HL60 cells assessed as incidence of condensed and fragmented chromatin at 30 uM incubated for 24 hrs by fluorescent microscopy; type: functional, cell-based
[13] = biological target: T2, MAP kinase p38 (Homo sapiens) (UniProt O15264+Q15759+Q16539+P53778); experiment: Induction of p38MAPK phosphorylation in human HL60 cells after 30 mins by Western blotting; type: cell-based; settings: HL-60; procedure, shortened: as §1
[14] = test system: HL-60; experiment: Cell cycle arrest in human HL60 cells assessed as accumulation at S phase at 10 uM incubated for 24 hrs by flow cytometry (reference value: 16.7 +/- 0.5%); type: functional
[15] = test system: HL-60; experiment: Induction of apoptosis in human HL60 cells assessed as hypodiploid cells level at 30 uM incubated for 24 hrs in presence of caspase inhibitor z-VAD-fmk by flow cytometry; type: functional, cell-based
Procedure, shortened: (§6)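 HL-60 cells given 30 µM compound for 24 h, alone or with z-VAD-fmk (100 µM), z-DEVD-fmk, z-IETD-fmk or z-LEHD-fmk (each 50 µM). Propidium iodide staining, hypodiploid cells quantified by flow cytometry. Three independent experiments, each in triplicate.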

[16] = test system: HL-60; experiment: Cell cycle arrest in human HL60 cells assessed as accumulation at G2/M phase at 30 uM incubated for 24 hrs by flow cytometry (reference value: 33.2 +/- 2.1%); type: functional
[17] = test system: HL-60; experiment: Cell cycle arrest in human HL60 cells assessed as accumulation at G1 phase at 10 uM incubated for 24 hrs by flow cytometry (reference value: 48 +/- 1.6%); type: functional
[18] = test system: HL-60; experiment: Induction of cytochrome-c release in human HL60 cells at 30 uM incubated for 24 hrs by immunoblotting method; type: functional, cell-based
Procedure, shortened: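 HL-60 cells treated 24 h with 30 µM compound. Cytosolic extracts immunoblotted for cytochrome c released from mitochondria. β-Actin used as loading control.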

[19] = biological target: T3, c-Jun N-terminal kinase, JNK (Homo sapiens) (UniProt P45983+P53779+P45984); experiment: Induction of JNK/SAPK phosphorylation in human HL60 cells after 6 hrs by Western blotting; type: cell-based; settings: HL-60; procedure, shortened: as §1
[20] = test system: HL-60; experiment: Cell cycle arrest in human HL60 cells assessed as accumulation at S phase at 30 uM incubated for 24 hrs by flow cytometry (reference value: 16.7 +/- 0.5%); type: functional
[21] = test system: HL-60; experiment: Induction of apoptosis in human HL60 cells assessed as hypodiploid cells level incubated for 24 hrs in presence of 10 uM JNK/SAPK inhibitor SP600125 by flow cytometry; type: functional, cell-based
Procedure, shortened: (§7)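 HL-60 cells preincubated 1 h with PD98059 (10 µM), SP600125 (10 µM) or SB203580 (2 µM), then treated with compound. Hypodiploid (apoptotic) cells quantified by flow cytometry of propidium iodide-stained nuclei. Three independent experiments, each in triplicate.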

[22] = test system: HL-60; experiment: Induction of apoptosis in human HL60 cells assessed as hypodiploid cells level at 30 uM incubated for 24 hrs in presence of caspase-9 inhibitor z-LEHD-fmk by flow cytometry; type: functional, cell-based; procedure, shortened: as §6
[23] = test system: HL-60; experiment: Induction of apoptosis in human HL60 cells assessed as hypodiploid cells level incubated for 24 hrs in presence of 2 uM p38MAPK inhibitor SB203580 by flow cytometry; type: functional, cell-based; procedure, shortened: as §7
[24] = test system: HL-60; experiment: Cell cycle arrest in human HL60 cells assessed as accumulation at G2/M phase at 10 uM incubated for 24 hrs by flow cytometry (reference value: 33.2 +/- 2.1%); type: functional
[25] = test system: HL-60; experiment: Increase in apoptosis in human HL60 cells assessed as hypodiploid cells level incubated for 24 hrs in presence of 10 uM MEK1/2 inhibitor PD98059 by flow cytometry (reference value: 16%); type: functional; procedure, shortened: as §7
[26] = test system: HL-60; experiment: Induction of Bid protein cleavage in human HL60 cells at 30 uM incubated for 24 hrs by Western blotting method; type: functional, cell-based; procedure, shortened: as §4
[27] = biological target: T3, c-Jun N-terminal kinase, JNK (Homo sapiens); experiment: Induction of JNK/SAPK phosphorylation in human HL60 cells after 30 mins by Western blotting; type: cell-based; settings: HL-60; procedure, shortened: as §1
[28] = test system: HL-60; experiment: Induction of p21'Cip1 protein expression in human HL60 cells at 30 uM incubated for 24 hrs by Western blotting method; type: functional, cell-based; procedure, shortened: as §4
[29] = test system: HL-60; experiment: Induction of apoptosis in human HL60 cells assessed as hypodiploid cells level at 30 uM incubated for 24 hrs in presence of caspase-8 inhibitor z-IETD-fmk by flow cytometry; type: functional, cell-based; procedure, shortened: as §6
[30] = test system: HL-60; experiment: Cell cycle arrest in human HL60 cells assessed as accumulation at subG1 phase at 10 uM incubated for 24 hrs by flow cytometry (reference value: 2.3 +/- 0.5%); type: functional
[31] = test system: HL-60; experiment: Induction of apoptosis in human HL60 cells assessed as hypodiploid cells level at 30 uM incubated for 24 hrs in presence of caspase-3 and -7 inhibitor z-DEVD-fmk by flow cytometry; type: functional, cell-based; procedure, shortened: as §6
[32] = test system: HL-60; experiment: Induction of procaspase-9 cleavage in human HL60 cells at 30 uM incubated for 24 hrs by immunoblotting method; type: functional, cell-based; procedure, shortened: as §4
[33] = biological target: T1, Mitogen-activated protein kinase; ERK1/ERK2 (Homo sapiens); experiment: Induction of ERK1/2 phosphorylation in human HL60 cells after 30 mins in presence of 10 uM MEK1/2 inhibitor PD98059 by Western blotting; type: cell-based; settings: HL-60; procedure, shortened: as §1
[34] = test system: HL-60; experiment: Cytotoxicity against human HL60 cells up to 30 uM after 72 hrs by MTT assay; type: functional, cell-based
[35] = test system: HL-60; experiment: Induction of procaspase-3 processing in human HL60 cells at 30 uM incubated for 24 hrs by immunoblotting method; type: functional, cell-based; procedure, shortened: as §4
[36] = biological target: T2, MAP kinase p38 (Homo sapiens); experiment: Induction of p38MAPK phosphorylation in human HL60 cells after 2 hrs by Western blotting; type: cell-based; settings: HL-60; procedure, shortened: as §1
[37] = test system: HL-60; experiment: Induction of caspase activation in human HL60 cells assessed as increase in PARP cleavage at 30 uM incubated for 24 hrs by immunoblotting method; type: functional, cell-based; procedure, shortened: as §4
[38] = test system: HL-60; experiment: Cell cycle arrest in human HL60 cells assessed as accumulation at subG1 phase at 30 uM incubated for 24 hrs by flow cytometry (reference value: 2.3 +/- 0.5%); type: functional
[39] = test system: HL-60; experiment: Induction of cyclin D1 protein expression in human HL60 cells at 30 uM incubated for 24 hrs by Western blotting method; type: functional, cell-based; procedure, shortened: as §4
[40] = Cytotoxicity against human HL60/MX1 cells after 72 hrs by MTT assay; type: functional, cell-based; settings: HL60/MX1, 72 h; procedure, shortened: as §2
[41] = test system: PBMC; experiment: Cytotoxicity against human proliferating PBMCs up to 30 uM; type: cell-based; procedure, shortened: as §5
[42] = test system: HL-60; experiment: Induction of apoptosis in human HL60 cells assessed as changes in nuclear morphology at 30 uM incubated for 24 hrs by fluorescence microscopy (reference value: 4.9 +/- 1.0%)

Structure (SMILES): COC(=O)c1c(C)c(C)cc2c(=O)cc(-c3ccccc3Cl)oc12
- Activity [1]: 47.2%
- Activity [2]: Active
- IC50 [3]: 9.3 µM
- Activity [4]: Active
- Activity [5]: Active
- Activity [6]: Active
- Activity [7]: Active
- Activity [8]: Non-toxic
- Activity [9]: Active
- Activity [10]: Active
- Activity [11]: Active
- Activity [12]: Active
- Activity [13]: Active
- Activity [14]: 16.7%
- Activity [15]: inactive
- Activity [16]: 13.5%
- Activity [17]: 54.9%
- Activity [18]: Active
- Activity [19]: Active
- Activity [20]: 7.8%
- Activity [21]: Active
- Activity [22]: inactive
- Activity [23]: Active
- Activity [24]: 22.9%
- Activity [25]: 32%
- Activity [26]: Active
- Activity [27]: Active
- Activity [28]: Active
- Activity [29]: inactive
- Activity [30]: 6.3%
- Activity [31]: inactive
- Activity [32]: Active
- Activity [33]: inactive
- Activity [34]: Active
- Activity [35]: Active
- Activity [36]: inactive
- Activity [37]: Active
- Activity [38]: 28.1%
- Activity [39]: Active
- IC50 [40]: 70.7 µM
- Activity [41]: Non-toxic
- Activity [42]: 30.6%

From ChEMBL document CHEMBL2169813, “Cell death triggered by synthetic flavonoids in human leukemia cells is amplified by the inhibition of extracellular signal-regulated kinase signaling” (Eur J Med Chem, 2012)
